Published values from different studies.
Each line is one published result; the experiments were not run side by side.
Target: Cytoplasmic tyrosine-protein kinase BMX (BMX, Homo sapiens, UniProt P51813)
One construct used (P51813 1-675): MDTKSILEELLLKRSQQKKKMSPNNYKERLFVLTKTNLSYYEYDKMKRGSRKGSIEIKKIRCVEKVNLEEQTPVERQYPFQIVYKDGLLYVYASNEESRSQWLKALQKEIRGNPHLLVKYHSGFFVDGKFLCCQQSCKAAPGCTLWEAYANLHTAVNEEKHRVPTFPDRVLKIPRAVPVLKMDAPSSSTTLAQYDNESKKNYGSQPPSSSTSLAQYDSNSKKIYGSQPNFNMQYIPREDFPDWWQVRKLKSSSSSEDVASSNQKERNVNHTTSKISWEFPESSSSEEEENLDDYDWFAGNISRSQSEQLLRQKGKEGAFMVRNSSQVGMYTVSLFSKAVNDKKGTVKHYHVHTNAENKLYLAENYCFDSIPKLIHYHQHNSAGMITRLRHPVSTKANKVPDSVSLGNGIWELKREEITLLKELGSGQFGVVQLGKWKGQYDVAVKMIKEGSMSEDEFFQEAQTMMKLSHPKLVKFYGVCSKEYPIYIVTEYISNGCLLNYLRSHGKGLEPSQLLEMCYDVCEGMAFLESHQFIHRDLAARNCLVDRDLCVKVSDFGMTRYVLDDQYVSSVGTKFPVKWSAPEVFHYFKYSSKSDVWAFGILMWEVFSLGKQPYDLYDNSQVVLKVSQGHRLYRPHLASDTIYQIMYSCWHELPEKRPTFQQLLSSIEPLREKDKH

O=C1Nc2ccc(Cl)cc2C1=Cc1cc(Cl)c(O)c(Cl)c1
remaining signal (cell-free assay; 0.5 µM): 94.8%

Cn1c2c(c3ccc(Cl)c(Cl)c31)C(C#N)C1(CCOCC1)NC2=O (centres unmarked)
ΔTm (thermal stability, DSF; 10 µM): -0.3 °C

CCN(CC)CCNC(=O)c1c(C)[nH]c(/C=C2\C(=O)Nc3ccc(F)cc32)c1C
inhibition (enzyme activity, inhibitor; 0.3 µM): -1%

CC1=C(C#N)[C@@H](c2ccc3[nH]nc(C)c3c2)C(C#N)=C(c2ccc(Cl)cc2)N1
remaining binding (cell-free assay, competition with immobilised ligand; 1 µM): 100%

CNC(=O)c1cc(Oc2ccc(NC(=O)Nc3ccc(Cl)c(C(F)(F)F)c3)cc2)ccn1
inhibition (enzyme activity, inhibitor; 10 µM): 9%

COc1cc2ncnc(Nc3ccc(Oc4ccccc4)c(C)c3C)c2cc1OC
inhibition (enzyme activity, inhibitor; 1 µM): 1%

CC(=O)N1CCC(c2ccc(C(=O)NC(=N)N)cc2C(F)(F)F)CC1
remaining binding (cell-free assay, competition with immobilised ligand; 1 µM): 100%

c1nc2c(Nc3ccc4c(c3)OCCO4)nc(Nc3ccc4c(c3)OCCO4)nc2[nH]1
activity vs control (enzyme activity, inhibitor; 10 µM): 9.7%

Cn1cncc1C1=CN(c2ncnc3[nH]cnc23)CCS1
inhibition (enzyme activity, inhibitor, radiometric; 2 µM): 40%

CNc1cccc2cc(C(=O)Nc3ccc(C(=O)O)cc3)c(=O)[nH]c12
inhibition (enzyme activity, inhibitor; 10 µM): 9.1%

C#Cc1cccc(Nc2ncnc3cc(OCCOC)c(OCCOC)cc23)c1
remaining signal (cell-free assay; 0.5 µM): 100%

CC/C(=N\NC(=O)NCc1cccc(O)c1)c1ccc(O)c(C)c1O
inhibition (enzyme activity, inhibitor; 0.1 µM): 3%

O=C1NC(=O)c2cc(Nc3ccc(F)cc3)c(Nc3ccc(F)cc3)cc21
remaining signal (cell-free assay; 0.5 µM): 95.3%

CCC1(CC)NC(=O)c2c(c3ccc(Cl)c(Cl)c3n2C)C1C#N (centres unmarked)
ΔTm (thermal stability, DSF; 10 µM): 0.1 °C

FC(F)(F)c1ccc2c(c1)nc(-c1cccnc1)n2C1CC1
remaining binding (cell-free assay, competition with immobilised ligand; 1 µM): 100%

Cn1c2c(c3ccc(Cl)c(Cl)c31)C(C#N)C1(CCCCC1)NC2=O (racemic)
ΔTm (thermal stability, DSF; 10 µM): 0.1 °C

COc1cc2nccc(Oc3ccc(NC(=S)NC(=O)c4ccccc4C)cc3)c2cc1OC
remaining activity (enzyme activity, inhibitor; 0.5 µM): 30.6%

Cc1ccc(NC(=O)c2ccc(C)c(C(F)(F)F)c2)cc1C#Cc1nn(C2CCC(O)CC2)c2ncnc(N)c12 (centres unmarked)
remaining signal (cell-free assay; 10 µM): -1%

O=C(Nc1ccc(Oc2ccc(F)cc2)cc1)N1CCc2ncccc2[C@H]1c1ccc(F)cc1
remaining binding (cell-free assay, competition with immobilised ligand; 1 µM): 100%

N#CCCc1ccc2c(c1)-c1[nH]c3ccc([N+](=O)[O-])cc3c1CC(=O)N2
remaining signal (cell-free assay; 0.5 µM): 99.5%

Cc1ccc(Nc2nccc(N(C)c3ccc4c(C)n(C)nc4c3)n2)cc1S(N)(=O)=O
inhibition (enzyme activity, inhibitor; 10 µM): 70%

COc1cc2c(N3CCN(C(=O)Nc4ccc(OC(C)C)cc4)CC3)ncnc2cc1OCCCN1CCCCC1
remaining signal (cell-free assay; 0.5 µM): 109%

O=C(NCc1ncc(C(F)(F)F)cc1Cl)c1ccc2c(c1)C1(CCS(=O)(=O)CC1)[C@H](C1CC1)N2S(=O)(=O)c1ccc(F)cc1
remaining binding (cell-free assay, competition with immobilised ligand; 1 µM): 100%

Cc1ccc(C(=O)NCc2ccsc2)cc1C#Cc1cn(C(C)C)c2ncnc(N)c12
activity vs control (enzyme activity, inhibitor; 1 µM): 2%

N#CC1c2c([nH]c3c(Cl)c(Cl)ccc23)C(=O)NC12CCCCC2 (racemic)
ΔTm (thermal stability, DSF; 10 µM): -0.1 °C

O=c1cc(-c2cccc3c2Sc2ccccc2S3)oc(N2CCOCC2)c1
remaining activity (enzyme activity, inhibitor; 0.5 µM): 112%

O=C(Nc1cccnn1)N1CCC(=Cc2cccc(Oc3ccc(C(F)(F)F)cn3)c2)CC1
remaining binding (cell-free assay, competition with immobilised ligand; 1 µM): 71%

CN(C)C1CCN(CC#Cc2nn(C3CCCC3)c3nc(NCc4ccccc4)ncc23)C1 (centres unmarked)
inhibition (enzyme activity, inhibitor, FRET; 0.1 µM): 11%

CS(=O)(=O)c1cc(C2(NC(=O)c3cncc4c3cnn4-c3ccc(F)cc3)CC2)ccn1
remaining binding (cell-free assay, competition with immobilised ligand; 1 µM): 100%

CNc1cc2c(Nc3cccc(Br)c3)ncnc2cn1
remaining activity (enzyme activity, inhibitor; 0.5 µM): 93.9%

O=C(Nc1cnc(Oc2ccc(F)cc2)nc1)N1CCc2ncccc2[C@@H]1c1ccc(F)cc1
remaining binding (cell-free assay, competition with immobilised ligand; 1 µM): 94%

Cn1c2c(c3ccc(Cl)c(Cl)c31)C(C#N)C1(CCCC1)NC2=O (centres unmarked)
ΔTm (thermal stability, DSF; 10 µM): 0 °C
